# Laboratory results: paper PMC3249179 (European Journal of Clinical Pharmacology, 2011)
# Read-outs that look alike come from different tables or passages of the source. Marks after values point to notes of the source that are not given here.
# Key:
# CYP3A4 [1] = conditions: coadministration of FLV (100 mg q.d.); cited from earlier work
# CYP3A4 [2] = tested on: CYP3A4; set-up: species or system healthy Japanese male volunteers; conditions: FLV 100 mg/day, calculated from APZ CL/F
# CYP2D6 [3] = conditions: coadministration of FLV (100 mg q.d.); cited from earlier work
# [4] = APZ 3 mg with CYP3A4 inhibitor itraconazole 100 mg; Japanese EM subjects; cited from earlier work
# [5] = type: in vivo, healthy Japanese male volunteers; conditions: for AUC ratio (period II/period I) / CL/F ratio (period II/period I) / Cmax ratio (period II/period I) / t1/2,z ratio (period II/period I) / tmax difference (period II − period I): APZ + PRX vs APZ alone; for AUC ratio (period II/period I) / CL/F ratio (period II/period I) / Cmax ratio (period II/period I) / t1/2,z ratio (period II/period I): geometric mean ratio; for tmax difference (period II − period I): mean difference
# CYP2D6 [6] = assay: Calculation of the contribution of CYP2D6 to APZ metabolism; set-up: species or system healthy Japanese male volunteers; conditions: before CYP inhibition
# [7] = type: in vivo, healthy Japanese male volunteers; conditions: for AUC ratio (period II/period I) / CL/F ratio (period II/period I) / Cmax ratio (period II/period I) / t1/2,z ratio (period II/period I) / tmax difference (period II − period I): APZ + FLV vs APZ alone; for AUC ratio (period II/period I) / CL/F ratio (period II/period I) / Cmax ratio (period II/period I) / t1/2,z ratio (period II/period I): geometric mean ratio; for tmax difference (period II − period I): mean difference
# How it was run: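 Healthy Japanese men aged 20–40 y (BMI 18.5–25.0), CYP2D6-genotyped from blood DNA; 7 per genotype randomly selected. Period I: 3 mg APZ tablet orally, fasting; 34-day washout. Fluvoxamine pretreatment 6 days, then APZ given at SSRI steady state, fluvoxamine continued 14 days. Heparinized plasma sampled predose to 336 h, stored −20°C; APZ and DAPZ by LC-MS/MS. Mean ± SD; per-subject period II/I GMR.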
# [8] = cited from earlier work
# [9] = clinical doses of PRX (20–30 mg q.d.); cited from earlier work
# [10] = CYP2D6 EM, APZ + PRX 20 mg/day (period II), single oral 3 mg APZ, mean ± SD
# [11] = CYP2D6 EM, APZ alone (period I), PRX group, single oral 3 mg APZ, mean ± SD
# [12] = CYP2D6 IM, APZ + PRX 20 mg/day (period II), single oral 3 mg APZ, mean ± SD
# [13] = CYP2D6 IM, APZ alone (period I), PRX group, single oral 3 mg APZ, mean ± SD
# [14] = male, human, plasma, oral, 3 mg
# [15] = CYP2D6 EM, APZ + FLV 100 mg/day (period II), single oral 3 mg APZ, mean ± SD
# [16] = CYP2D6 EM, APZ alone (period I), FLV group, single oral 3 mg APZ, mean ± SD
# [17] = CYP2D6 IM, APZ + FLV 100 mg/day (period II), single oral 3 mg APZ, mean ± SD
# [18] = CYP2D6 IM, APZ alone (period I), FLV group, single oral 3 mg APZ, mean ± SD
compound,measurement,setting,value
"COCCCC/C(=N\OCCN)c1ccc(C(F)(F)F)cc1 [FLV, fluvoxamine]",increase in blood concentration of CYP3A4 substrates,CYP3A4 [1],several-fold
same,percent inhibition of CYP3A4 by coadministration of FLV,CYP3A4 [2]; CYP2D6 EM subjects,64%
same,percent inhibition of CYP3A4 by coadministration of FLV,CYP3A4 [2]; CYP2D6 IM subjects,48%
same,effect on the PK of desipramine and metoprolol (CYP2D6 substrates),CYP2D6 [3],without significantly affecting
"O=C1CCc2ccc(OCCCCN3CCN(c4cccc(Cl)c4Cl)CC3)cc2N1 [Aripiprazole, aripiprazole]",decrease in CL/F,[4],27%
same,decrease in CL/F by coadministration of PRX,[5]; CYP2D6 EM subjects,58%
same,increase in Cmax by coadministration of PRX,[5]; CYP2D6 EM subjects,39%
same,CL/F,[5]; [10],2.22 ± 0.31 L/h
same,AUC ratio (period II/period I),[5]; CYP2D6 EM,2.40^a
same,CL/F ratio (period II/period I),[5]; CYP2D6 EM,0.42^a
same,Cmax ratio (period II/period I),[5]; CYP2D6 EM,1.39^a
same,"t1/2,z ratio (period II/period I)",[5]; CYP2D6 EM,1.83^a
same,CL/F,[5]; [11],5.42 ± 1.25 L/h
same,decrease in CL/F by coadministration of PRX,[5]; CYP2D6 IM subjects,23%
same,CL/F,[5]; [12],1.78 ± 0.20 L/h
same,AUC ratio (period II/period I),[5]; CYP2D6 IM,1.30^a
same,CL/F ratio (period II/period I),[5]; CYP2D6 IM,0.77^a
same,Cmax ratio (period II/period I),[5]; CYP2D6 IM,1.27^a
same,"t1/2,z ratio (period II/period I)",[5]; CYP2D6 IM,1.21^a
same,CL/F,[5]; [13],2.32 ± 0.33 L/h
same,interindividual variability in CL/F,"[5]; EM subjects of PRX group, APZ alone",23 % CV
same,interindividual variability in CL/F,"[5]; EM subjects, coadministration of PRX",14 % CV
same,interindividual variability in CL/F,"[5]; IM subjects of PRX group, APZ alone",14 % CV
same,AUC,[5]; [14],1320 ng·h/mL
same,Cmax,[5]; [14],14.5 ± 3.4 ng/mL
same,half-life,[5]; [14],107 ± 18.9 h
same,tmax,"[5]; male, human, plasma, oral, 3 mg, tmax, CYP2D6 IM, APZ alone (period I), PRX group, single oral 3 mg APZ, mean ± SD",3.3 ± 1.6 h
same,tmax,"[5]; male, human, plasma, oral, tmax, coadministration of APZ with PRX in period II",~2 h
same,AUC,"[5]; male, human, plasma, po, 3 mg",582 ± 150 ng·h/mL
same,Cmax,"[5]; male, human, plasma, po, 3 mg",12.6 ± 2.6 ng/mL
same,half-life,"[5]; male, human, plasma, po, 3 mg",60.7 ± 9.2 h
same,percent contribution of CYP2D6 to total CL/F (metabolic activity) of APZ,"CYP2D6 [6]; CYP2D6 EM, FLV coadministration group",40%
same,percent contribution of CYP2D6 to total CL/F (metabolic activity) of APZ,"CYP2D6 [6]; CYP2D6 EM, PRX coadministration group",62%
same,percent contribution of CYP2D6 to total CL/F (metabolic activity) of APZ,"CYP2D6 [6]; CYP2D6 IM, FLV coadministration group",18%
same,percent contribution of CYP2D6 to total CL/F (metabolic activity) of APZ,"CYP2D6 [6]; CYP2D6 IM, PRX coadministration group",24%
same,CL/F,[7]; [15],2.03 ± 0.46 L/h
same,AUC ratio (period II/period I),[7]; CYP2D6 EM,1.63^a
same,CL/F ratio (period II/period I),[7]; CYP2D6 EM,0.61^a
same,Cmax ratio (period II/period I),[7]; CYP2D6 EM,1.39^a
same,"t1/2,z ratio (period II/period I)",[7]; CYP2D6 EM,1.44^a
same,CL/F,[7]; [16],3.30 ± 0.59 L/h
same,decrease in CL/F by coadministration of fluvoxamine,[7]; CYP2D6 EMs,39%
same,CL/F,[7]; [17],1.26 ± 0.35 L/h
same,AUC ratio (period II/period I),[7]; CYP2D6 IM,1.65^a
same,CL/F ratio (period II/period I),[7]; CYP2D6 IM,0.60^a
same,Cmax ratio (period II/period I),[7]; CYP2D6 IM,1.27^a
same,"t1/2,z ratio (period II/period I)",[7]; CYP2D6 IM,1.49^a
same,tmax difference (period II − period I),[7]; CYP2D6 IM,0.00^b h
same,CL/F,[7]; [18],2.10 ± 0.69 L/h
same,decrease in CL/F by coadministration of fluvoxamine,[7]; CYP2D6 IMs,40%
same,decrease in CL/F in period II (FLV) compared with period I,[7]; both the IM and EM subjects,approximately 40%
same,AUC,[7]; [14],1540 ng·h/mL
same,Cmax,[7]; [14],15.3 ± 3.4 ng/mL
same,half-life,[7]; [14],105 ± 6.8 h
same,tmax,"[7]; male, human, plasma, oral, 3 mg, tmax, CYP2D6 IM, APZ alone (period I), FLV group, single oral 3 mg APZ, mean ± SD",3 ± 1.8 h
same,AUC,"[7]; male, human, plasma, po, 3 mg",935 ± 173 ng·h/mL
same,Cmax,"[7]; male, human, plasma, po, 3 mg",14.7 ± 2.9 ng/mL
"O=c1ccc2ccc(OCCCCN3CCN(c4cccc(Cl)c4Cl)CC3)cc2[nH]1 [Dehydroaripiprazole, dehydroaripiprazole]",excretion in urine and feces,[8],almost no
same,Cmax,[5]; [10],0.9 ± 0.1 ng/mL
same,tmax,[5]; [10],89.1 ± 38.5 h
same,AUC ratio (period II/period I),[5]; CYP2D6 EM,1.21
same,Cmax ratio (period II/period I),[5]; CYP2D6 EM,0.67
same,"t1/2,z ratio (period II/period I)",[5]; CYP2D6 EM,1.91
same,tmax difference (period II − period I),[5]; CYP2D6 EM,37.71 h
same,Cmax,[5]; [11],1.3 ± 0.3 ng/mL
same,"t1/2,z",[5]; [11],86.1 ± 10.7 h
same,tmax,[5]; [11],51.4 ± 16.6 h
same,Cmax,[5]; [12],0.8 ± 0.1 ng/mL
same,tmax,[5]; [12],133.7 ± 27.2 h
same,AUC ratio (period II/period I),[5]; CYP2D6 IM,0.89
same,Cmax ratio (period II/period I),[5]; CYP2D6 IM,0.88
same,"t1/2,z ratio (period II/period I)",[5]; CYP2D6 IM,0.73
same,tmax difference (period II − period I),[5]; CYP2D6 IM,30.71 h
same,Cmax,[5]; [13],1.0 ± 0.2 ng/mL
same,tmax,[5]; [13],103.0 ± 38.7 h
same,Cmax,[7]; [15],1.6 ± 0.2 ng/mL
same,"t1/2,z",[7]; [15],227.8 ± 63.2 h
same,tmax,[7]; [15],72.0 ± 0.0 h
same,AUC ratio (period II/period I),[7]; CYP2D6 EM,2.05^a
same,Cmax ratio (period II/period I),[7]; CYP2D6 EM,1.23^a
same,"t1/2,z ratio (period II/period I)",[7]; CYP2D6 EM,2.00^a
same,tmax difference (period II − period I),[7]; CYP2D6 EM,12.00^b h
same,Cmax,[7]; [16],1.3 ± 0.3 ng/mL
same,"t1/2,z",[7]; [16],115.0 ± 39.6 h
same,tmax,[7]; [16],60.0 ± 13.1 h
same,Cmax,[7]; [17],1.2 ± 0.3 ng/mL
same,tmax,[7]; [17],157.7 ± 36.3 h
same,Cmax ratio (period II/period I),[7]; CYP2D6 IM,0.95^a
same,tmax difference (period II − period I),[7]; CYP2D6 IM,37.71^b h
same,Cmax,[7]; [18],1.2 ± 0.3 ng/mL
same,tmax,[7]; [18],120.0 ± 41.6 h
"Fc1ccc([C@@H]2CCNC[C@H]2COc2ccc3c(c2)OCO3)cc1 [PRX, paroxetine]",steady-state blood concentrations,[9],35 to 43 ng/mL
